# Measured values from ChEMBL document CHEMBL1122777, “Effect of tellurium position on the myocardial uptake of radioiodinated 18-iodotellura-17-octadecenoic acid analogues” (1984).
# Assays:
# [1] = Ratio of heart to liver uptake after 5 min was determined in female Fischer rats after [125I]-labeled compound complexed with bovine serum albumin was injected intravenously; format: functional
# Procedure, shortened: (§1)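 Female Fischer 344 rats (food and water ad libitum) given the 125I-labelled fatty acid in 6% bovine albumin with 10% final ethanol, filtered, 0.5 mL into a lateral tail vein under ether anaesthesia. Four rats per time point. Tissue activity expressed as % injected dose/g against assayed injectate standards. Mean heart/tissue ratios were calculated from mean %ID/g values.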
# [2] = Ratio of heart to kidneys uptake after 60 min was determined in female Fischer rats after [125I]-labeled compound complexed with bovine serum albumin was injected intravenously; format: functional, Heart/Kidney; procedure, shortened: as §1
# [3] = Ratio of heart to kidneys uptake after 240 min was determined in female Fischer rats after [125I]-labeled compound complexed with bovine serum albumin was injected intravenously; format: functional, Heart/Kidney; procedure, shortened: as §1
# [4] = Ratio of heart to lungs uptake after 30 min was determined in female Fischer rats after [125I]-labeled compound complexed with bovine serum albumin was injected intravenously; format: functional; procedure, shortened: as §1
# [5] = Ratio of heart to kidneys uptake after 30 min was determined in female Fischer rats after [125I]-labeled compound complexed with bovine serum albumin was injected intravenously; format: functional, Heart/Kidney; procedure, shortened: as §1
# Rattus norvegicus [6] = assay: Heart uptake after 5 min was determined in female Fischer rats after [125I]-labeled compound complexed with bovine serum albumin was injected intravenously; format: functional
# Procedure, shortened: (§2)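 Female Fischer 344 rats (fed ad libitum) under ether anaesthesia received the ¹²⁵I fatty acid in a lateral tail vein. Dose was ~3.8–4.8 μCi per rat (sp act ~125–240 mCi/mmol), given in 0.5 mL 6% bovine albumin (final ethanol 10%) after filtration. Four rats per time point were used. Tissue radioactivity is % injected dose/g, mean with range, calculated against standards of the injected solution.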
# [7] = Ratio of heart to liver uptake after 30 min was determined in female Fischer rats after [125I]-labeled compound complexed with bovine serum albumin was injected intravenously; format: functional; procedure, shortened: as §1
# [8] = Ratio of heart to liver uptake after 240 min was determined in female Fischer rats after [125I]-labeled compound complexed with bovine serum albumin was injected intravenously; format: functional; procedure, shortened: as §1
# [9] = Ratio of heart to lungs uptake after 5 min was determined in female Fischer rats after [125I]-labeled compound complexed with bovine serum albumin was injected intravenously; format: functional; procedure, shortened: as §1
# Rattus norvegicus [10] = assay: Heart uptake after 120 min was determined in female Fischer rats after [125I]-labeled compound complexed with bovine serum albumin was injected intravenously; format: functional; procedure, shortened: as §2
# Rattus norvegicus [11] = assay: Heart uptake after 60 min was determined in female Fischer rats after [125I]-labeled compound complexed with bovine serum albumin was injected intravenously; format: functional; procedure, shortened: as §2
# [12] = Ratio of heart to blood uptake after 60 min was determined in female Fischer rats after [125I]-labeled compound complexed with bovine serum albumin was injected intravenously; format: functional; procedure, shortened: as §1
# [13] = Ratio of heart to kidneys uptake after 120 min was determined in female Fischer rats after [125I]-labeled compound complexed with bovine serum albumin was injected intravenously; format: functional, Heart/Kidney; procedure, shortened: as §1
# [14] = Ratio of heart to lungs uptake after 240 min was determined in female Fischer rats after [125I]-labeled compound complexed with bovine serum albumin was injected intravenously; format: functional; procedure, shortened: as §1
# Rattus norvegicus [15] = assay: Heart uptake after 240 min was determined in female Fischer rats after [125I]-labeled compound complexed with bovine serum albumin was injected intravenously; format: functional; procedure, shortened: as §2
# [16] = Ratio of heart to liver uptake after 120 min was determined in female Fischer rats after [125I]-labeled compound complexed with bovine serum albumin was injected intravenously; format: functional; procedure, shortened: as §1
# [17] = Ratio of heart to kidneys uptake after 5 min was determined in female Fischer rats after [125I]-labeled compound complexed with bovine serum albumin was injected intravenously; format: functional, Heart/Kidney; procedure, shortened: as §1
# [18] = Ratio of heart to blood uptake after 120 min was determined in female Fischer rats after [125I]-labeled compound complexed with bovine serum albumin was injected intravenously; format: functional; procedure, shortened: as §1
# Rattus norvegicus [19] = assay: Heart uptake after 30 min was determined in female Fischer rats after [125I]-labeled compound complexed with bovine serum albumin was injected intravenously; format: functional; procedure, shortened: as §2
# [20] = Ratio of heart to blood uptake after 5 min was determined in female Fischer rats after [125I]-labeled compound complexed with bovine serum albumin was injected intravenously; format: functional; procedure, shortened: as §1
# [21] = Ratio of heart to liver uptake after 60 min was determined in female Fischer rats after [125I]-labeled compound complexed with bovine serum albumin was injected intravenously; format: functional; procedure, shortened: as §1
# [22] = Ratio of heart to blood uptake after 240 min was determined in female Fischer rats after [125I]-labeled compound complexed with bovine serum albumin was injected intravenously; format: functional; procedure, shortened: as §1
# [23] = Ratio of heart to lungs uptake after 60 min was determined in female Fischer rats after [125I]-labeled compound complexed with bovine serum albumin was injected intravenously; format: functional; procedure, shortened: as §1
# [24] = Ratio of heart to blood uptake after 30 min was determined in female Fischer rats after [125I]-labeled compound complexed with bovine serum albumin was injected intravenously; format: functional; procedure, shortened: as §1
# [25] = Ratio of heart to lungs uptake after 120 min was determined in female Fischer rats after [125I]-labeled compound complexed with bovine serum albumin was injected intravenously; format: functional; procedure, shortened: as §1
smiles,measurement,setting,value
O=C(O)CCCCC[Te]CCCCCCCCC/C=C/I,Ratio,[1],0.56
same,Ratio,[2],3.1
same,Ratio,[3],3.1
same,Ratio,[4],2.9
same,Ratio,[5],3.1
same,Injected dose/g,Rattus norvegicus [6],3.47%
same,Ratio,[7],0.49
same,Ratio,[8],0.54
same,Ratio,[9],2.7
same,Injected dose/g,Rattus norvegicus [10],2.86%
same,Injected dose/g,Rattus norvegicus [11],2.96%
same,Ratio,[12],13
same,Ratio,[13],3.3
same,Ratio,[14],2.8
same,Injected dose/g,Rattus norvegicus [15],2.37%
same,Ratio,[16],0.59
same,Ratio,[17],3.3
same,Ratio,[18],12
same,Injected dose/g,Rattus norvegicus [19],2.78%
same,Ratio,[20],13
same,Ratio,[21],0.55
same,Ratio,[22],8
same,Ratio,[23],2.9
same,Ratio,[24],13
same,Ratio,[25],2.9
